# Screening data from PubChem.
# Shown are actives, neighbours in structure and some others; about 12% of the full set was active somewhere.
# WT yeast gro inh – growth inhibition of WT yeast, mitochondrial fusion screen | mitochondrial fusion phenotypic screen, WT strain | inhibition, % at 10 µM | hit rate 2.1% among 190,000 | AID 1362; in the data active = inhibition above about 58%; tested in S. cerevisiae
# Cl transport mod – modulators of human KCC2 chloride dependent transport. Q9H2X9. KCC2 cells, thallium flux FluoZin-2 fluorescence. hit rate 2.2% among 190,000. B-score of Tl+ flux slope (higher = more flux/activation; lower = inhibition) at 10 µM;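 active = thallium flux slope and its plate-corrected score both differing from the plate sample mean at a set confidence after two filtering rounds, in either direction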;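 note: slope of fluorescence scaled to starting intensity during 10 to 20 s after thallium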
# Diaphorase act – activates diaphorase or chemically reduces, flagging diaphorase assay artifacts; AID 1229; hit rate 0.005% among 190,000; activation factor at 20 µM; Diaphorase/resazurin coupled assay, resorufin fluorescence, 16 min; stronger effect = higher value; 1 = vehicle wells, 0 = NADH-free wells;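 active = diaphorase activity raised at least twofold by the compound at 20 µM; inactive = activation factor below 2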
#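 Test system: Clostridium kluyveri diaphorase, purified enzyme. Buffer or medium: 50 mM HEPES pH 7.4 buffer plus MgCl2 and Tween 20. Also added: 0.114 mM NADH and 0.1 mM resazurin, final amounts. Dosing: compound 20 µM once, DMSO 1%. Schedule: 16 min enzyme reaction, ambient temperature. Detection: fluorescence of resorufin, 544 nm excitation, 590 nm emission.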
# Lmaj promast – Leishmania major promastigote growth inhibition; hit rate 9% among 200,000; Leishmania major promastigotes, resazurin fluorescence viability; inhibition, % at 10 µM; in the data active = inhibition above about 50%;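 note: promastigotes grown with compound for 44 hours at 28 °C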
# Diaphorase inh – inhibits diaphorase or chemically oxidizes, flagging diaphorase assay artifacts. diaphorase resazurin-to-resorufin fluorescence, NADH, 16 min; bacterial (C. kluyveri) enzyme, not human. inhibition, % at 20 µM. hit rate 0.69% among 190,000;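 active = primary screen inhibition at 20 µM above a set limit, cut at about 50% in these data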
#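 Detection: fluorescence of resorufin formed from resazurin, Ex 544/Em 590 nm; test system: Clostridium kluyveri diaphorase enzyme; amount: 0.14 U/mL diaphorase, enzyme working solution; times: 16-min room-temperature incubation before reading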
# ROMK primary – modulators of human ROMK potassium channel. P48048. Tet-inducible ROMK, thallium flux fluorescence; actives lie on both sides. B-score at 10 µM. hit rate 2% among 130,000. AID 1918;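 active = signal ratio slope over the read window, or its plate-corrected B-score, at least 3 SD from the plate mean, either direction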;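 note: B-score of the F/F0 ratio slope over 7 to 12 s after thallium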
# KCC2 sec1 – KCC2 (human) modulation, secondary assay; HEK293-KCC2, thallium flux, FluoZin2 fluorescence; stronger effect = higher value; normalised thallium flux (F/F0 slope) at 10 µM; hit rate 15% among 3,700; shares compounds with Cl transport mod;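 active = thallium flux slope above the same plate's solvent-only control mean plus 3 SD; inconclusive = the two replicate wells disagree; inactive = no significant difference from solvent-only control wells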
# KCC2 bumet counter – thallium flux despite bumetanide block in KCC2 cells, secondary assay 3. shares compounds with Cl transport mod. HEK293-KCC2 + bumetanide/ouabain, thallium flux FluoZin2; stronger effect = higher value. normalized thallium flux at 10 µM. hit rate 49% among 3,700. AID 1714;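 active = thallium entry rate above the same plate's blocked-transporter control wells by more than 3 SD; inconclusive = the two repeat wells disagree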;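 note: raw slope of fluorescence over initial fluorescence between 10 and 20 s after thallium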
# KCC2 secondary2 – confirmation of human KCC2 transport modulators | shares compounds with Cl transport mod | HEK293-KCC2, thallium flux FluoZin2 fluorescence; actives lie on both sides; F/F0 rise rate, 10–20 s post-thallium | normalized thallium flux at 10 µM | hit rate 23% among 3,700 | AID 1715;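 active = thallium flux slope more than 3 SD above or below the plate's solvent-only control mean, mostly below; inconclusive = the two repeat wells disagreed; inactive = no significant shift from solvent-only controls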
# HEK counter1 – counter-screen for KCC2 modulators: effect in parental HEK293 cells; shares compounds with Cl transport mod; thallium flux FluoZin2, ouabain; baseline-ratio fluorescence slope, 10–20 s after thallium; thallium flux rate (normalised fluorescence) at 10 µM; hit rate 46% among 3,700; AID 1716;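 active = thallium flux rate significantly above the same plate's solvent-only control wells, beyond their mean plus 3 SD; inconclusive = the two replicate wells gave conflicting results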
# KCC2 ouabain – KCC2 (human) modulation, ouabain retest | shares compounds with Cl transport mod | HEK293-KCC2, thallium flux FluoZin2 fluorescence; bidirectional: low = inhibitor, high = activator | raw Tl+ flux slope (below DMSO = inhibition, above = activation) at 10 µM | hit rate 48% among 3,700 | AID 1717;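 active = thallium flux slope beyond 3 SD from same-plate DMSO control mean in most replicates, usually higher, sometimes lower; inconclusive = repeat tests gave conflicting results; inactive = no significant difference from controls in most replicates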;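 note: slope of initial-normalized fluorescence between seconds 10 and 20 after thallium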
# HEK counter2 – acts in parental HEK cells, second KCC2 counter-screen; shares compounds with Cl transport mod; HEK293 parental, thallium flux FluoZin-2 fluorescence slope; thallium flux slope at 10 µM; hit rate 33% among 3,700;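 active = thallium flux slope above the same plate's solvent-control mean plus 3 SD in both duplicate wells; inconclusive = duplicate wells that disagreed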;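 note: run without ouabain in cells lacking the KCC2 cotransporter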
# A number is an active result; 0 = inactive; ? = inconclusive; - = no result shown.
SMILES,WT yeast gro inh,Cl transport mod,Diaphorase act,Lmaj promast,Diaphorase inh,ROMK primary,KCC2 sec1,KCC2 bumet counter,KCC2 secondary2,HEK counter1,KCC2 ouabain,HEK counter2
CN(Cc1cccs1)C(=O)/C=C/c1ccccc1[N+](=O)[O-],0,-,0,0,0,0,-,-,-,-,-,-
CCOC(=O)c1cnc(-c2cccc(OC)c2)[nH]c1=O,0,-,0,0,0,-,0,?,0,0,0,0
Nc1nonc1C(=O)NCCN=Cc1ccccc1O,0,-4.6,0,0,0,-,?,?,0,0,0,0
Cc1n[nH]c(=S)n(/N=C/c2ccccn2)c1=O,0,-,0,0,0,-,-,-,-,-,-,-
O=C(O)c1ccc(N/N=C/C2=Cc3ccccc3OC2)cc1,-,0,-,-,-,0,-,-,-,-,-,-
COc1cccc(NC(=S)NN=C2CCCCCC2)c1,0,39,0,0,0,0,0.0185,0.0996,?,0.0409,0.0499,0.0174
Cc1ccccc1C(=O)NC(=S)Nc1ccccc1[N+](=O)[O-],0,14,0,0,0,-,0,0.0129,0,0.0109,0,0
CCOC(=O)c1c(C)oc2c1c(CN1CCN(C(=O)OCC)CC1)c(O)c1ccccc12,0,0,0,0,0,-,-,-,-,-,-,-
C[N+](C)(C)CCOc1ccc([N+](=O)[O-])cc1,0,0,0,0,0,0,-,-,-,-,-,-
COc1ccccc1NC(=S)N(CCCN(C)C)Cc1cc2cc3c(cc2[nH]c1=O)OCO3,0,0,0,0,0,0,-,-,-,-,-,-
Cc1cc(CC(C)C)n(-c2nc3ccccc3c(=O)n2OCC(=O)N(C)C)n1,0,10,0,0,0,0,0,0.026,0,0.024,0.032,0.017
CC(C)N(C(=O)CSc1nc2ccccc2n1Cc1ccc(F)cc1)C(C)C,0,0,0,0,0,-,-,-,-,-,-,-
Cc1cccc(C=Nc2ccccc2C(N)=O)c1,0,-4.7,0,0,0,0,0,0,0,0,0,0
c1coc(CNc2c3c(nc4ncnn24)CCCC3)c1,0,5,0,0,0,-,0,0,0,0,0,0
CC1CCCC/C1=N\NC(=S)Nc1ccccc1 (centres undefined),0,9.47,0,0,0,0,0.0132,0.0525,0,0.0188,0.0478,0.013
CCCCN(CCCC)CCCNC(=O)c1ccc2nc(-c3ccccc3NC(C)=O)c(=O)[nH]c2c1,0,0,0,0,0,0,-,-,-,-,-,-
CC(C)(C)c1ccc(C(=O)CC(=O)c2cc(Cl)ccc2O)cc1,65,4.4,0,99,0,0,0,0.018,0,0.023,0.025,0.017
CC(=O)NC(Cc1ccccc1)C(=O)OCC(=O)c1ccc(F)cc1 (centres undefined),0,0,0,0,0,0,-,-,-,-,-,-
